Activity calls are given as the source filed them. The calls are words filed in the database; no cut-off is given here.
Experiments:
HeLa = test: Antiproliferative activity against human HeLa cells assessed as cell viability after 48 hrs by MTT assay; format: functional
How it was run: (§1)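 Cells plated at 2 × 10^4 cells/mL and allowed to adhere for 24 h, then exposed to compounds for 48 h. MTT reagent (5 mg/mL stock) added for 2 h, formazan dissolved in DMSO, OD read at 490 nm.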

MCF7 = test: Antiproliferative activity against human MCF7 cells assessed as cell viability after 48 hrs by MTT assay; format: functional; conditions: MCF7, 48 h; how it was run: as §1
Bos taurus [1] = organism: Bos taurus; test: Inhibition of bovine tubulin polymerization at 25 uM
How it was run: (§2)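 Purified bovine tubulin incubated at 37 °C in buffer with 10% glycerol and 1 mM GTP, each agent in a separate run against a 0.05% DMSO control. Polymerization followed kinetically by fluorescence increase on a plate reader.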

Jurkat [2] = test: Induction of apoptosis in human Jurkat cells at 5 uM by annexin V/propidium iodide assay; format: functional, cell-based
How it was run: (§3)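 Jurkat cells at 2 × 10^5 cells/mL exposed to compounds, with DMSO control. Exposure was 5 μM for 36 h, 1 μM for 12–60 h, or 48 h across a range of doses. Cells stained with Annexin-V-FITC/propidium iodide in HHB with CaCl2 for 20 min at 37 °C. Flow cytometry gives % Annexin-V-positive cells; four replicates, experiment repeated twice.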

Jurkat [3] = test: Cell cycle arrest in human Jurkat cells assessed as accumulation at S phase at 1 uM after 24 hrs by flow cytometry; format: functional
How it was run: (§4)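 Cells stained with Vybrant DyeCycle Orange in HHB (1 μL dye per mL) for 30 min at 37 °C in the dark, then analysed by flow cytometry. % relative DNA content ± SD, two independent experiments each in triplicate.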

Jurkat [4] = test: Induction of apoptosis in human Jurkat cells assessed as morphological changes after 2 hrs by light microscopy; format: functional, cell-based
How it was run: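 Jurkat cells exposed to compound at 1 μM for 2 h, with 0.1% DMSO as control. Finger-like extensions and shriveling scored by light microscopy.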

Jurkat [5] = test: Cell cycle arrest in human Jurkat cells assessed as accumulation at G0/G1 phase at 1 uM after 24 hrs by flow cytometry; format: functional; how it was run: as §4
Jurkat [6] = test: Cell cycle arrest in human Jurkat cells assessed as accumulation at G2/M phase at 1 uM after 24 hrs by flow cytometry; format: functional; how it was run: as §4
Jurkat [7] = test: Induction of apoptosis in human Jurkat cells assessed as oligonucleosomal DNA fragments at 1.5 uM after 36 hrs by DNA laddering assay; format: functional, cell-based
How it was run: (§5)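 About 1 × 10^6 Jurkat cells treated for 36 h. Cells lysed in Tris-HCl pH 8/EDTA/0.5% SDS/proteinase K at 55 °C for 60 min, then RNase at 55 °C for 60 min. Cleared lysate run on a 1.5% agarose gel with ethidium bromide at 80 V for about 1 h and viewed under UV.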

Jurkat [8] = test: Induction of apoptosis in human Jurkat cells by annexin V/propidium iodide assay; format: functional, cell-based; conditions: TDE = time-dependent effect; how it was run: as §3
Jurkat [9] = test: Induction of apoptosis in human Jurkat cells at 100 nM by annexin V/propidium iodide assay
Bos taurus [10] = organism: Bos taurus; test: Induction of bovine tubulin polymerization at 3 uM relative to control; how it was run: as §2
Jurkat [11] = test: Induction of apoptosis in human Jurkat cells assessed as oligonucleosomal DNA fragments at 0.4 uM after 36 hrs by DNA laddering assay; format: functional, cell-based; how it was run: as §5

| SMILES | GI50 (HeLa) [nM] | GI50 (MCF7) [nM] | also measured |
| --- | --- | --- | --- |
| Cc1ccc(C2C(C#N)=C(N)Oc3c2c(=O)n(C)c2ccccc32)o1 (stereo not given) | 3900 | 5100 | – |
| COc1cc([C@@H]2c3cc4c(cc3[C@H](O)[C@H]3COC(=O)[C@H]23)OCO4)cc(OC)c1OC | – | – | Activity (Bos taurus [1]): Active |
| Cn1c(=O)c2c(c3ccccc31)OC(N)=C(C#N)C2c1cccnc1 (stereo not given) | 2000 | > 50000 | – |
| Cn1c(=O)c2c(c3ccccc31)OC(N)=C(C#N)C2c1cccc([N+](=O)[O-])c1 (stereo not given) | 320 | 1100 | – |
| Cc1cc2c(c(=O)n1C)C(c1ccc(F)c(Br)c1)C(C#N)=C(N)O2 (stereo not given) | 6400 | – | Activity (Jurkat [2]): Active |
| COc1ccc(C2C(C#N)=C(N)Oc3c2c(=O)n(C)c2ccccc32)cc1Br (stereo not given) | 410 | 500 | – |
| Cn1c(=O)c2c(c3ccccc31)OC(N)=C(C#N)C2c1cccc(Cl)c1Cl (stereo not given) | 1800 | > 50000 | – |
| Cc1cc2c(c(=O)n1C)C(c1ccc(C(C)C)cc1)C(C#N)=C(N)O2 (stereo not given) | > 100000 | – | Activity (Jurkat [2]): inactive |
| COc1cc(C2C(C#N)=C(N)Oc3cc(C)n(C)c(=O)c32)cc(OC)c1OC (stereo not given) | 43300 | – | – |
| COc1cc(C2C(C#N)=C(N)Oc3c2c(=O)n(C)c2ccccc32)cc(Br)c1OC (stereo not given) | 14 | 380 | Activity (Jurkat [3]): 28%; Activity (Bos taurus [1]): Active; Activity (Jurkat [4]): Active; Activity (Jurkat [5]): 20%; Activity (Jurkat [6]): 49%; Activity (Jurkat [7]): Active |
| COc1cc(C2C(C#N)=C(N)Oc3c2c(=O)n(C)c2ccccc32)ccc1O (stereo not given) | 630 | 500 | – |
| Cn1c(=O)c2c(c3ccccc31)OC(N)=C(C#N)C2c1ccc(Cl)c(Cl)c1 (stereo not given) | 300 | 2500 | – |
| Cn1c(=O)c2c(c3ccccc31)OC(N)=C(C#N)C2c1c(Cl)cccc1Cl (stereo not given) | > 50000 | 36000 | – |
| Cn1c(=O)c2c(c3ccccc31)OC(N)=C(C#N)C2c1cncc(Br)c1 (stereo not given) | 13 | 15 | – |
| Cn1c(=O)c2c(c3ccccc31)OC(N)=C(C#N)C2c1cc(Br)cc(Br)c1 (stereo not given) | 77 | 75 | – |
| COc1cc(C2C(C#N)=C(N)Oc3cc(C)n(C)c(=O)c32)cc(Br)c1OC(C)=O (stereo not given) | 3500 | – | Activity (Jurkat [2]): Active |
| Cn1c(=O)c2c(c3ccccc31)OC(N)=C(C#N)C2c1ccccc1 (stereo not given) | 390 | 3380 | – |
| COc1cc(C2C(C#N)=C(N)Oc3c2c(=O)n(C)c2ccccc32)cc(Br)c1O (stereo not given) | 47 | 390 | Activity (Jurkat [3]): 22%; Activity (Bos taurus [1]): Active; Activity (Jurkat [8]): tde; Activity (Jurkat [4]): Active; Activity (Jurkat [5]): 27%; Activity (Jurkat [9]): Active; Activity (Jurkat [6]): 47%; Activity (Jurkat [7]): Active |
| Cn1c(=O)c2c(c3ccccc31)OC(N)=C(C#N)C2c1ccco1 (stereo not given) | 22000 | 35000 | – |
| COc1cc(C2C(C#N)=C(N)Oc3c2c(=O)n(C)c2ccccc32)cc([N+](=O)[O-])c1O (stereo not given) | 630 | 710 | – |

| SMILES | GI50 (HeLa) [nM] | GI50 (MCF7) [nM] | also measured |
| --- | --- | --- | --- |
| Cc1cc2c(c(=O)n1C)C(c1cccc(Br)c1)C(C#N)=C(N)O2 (stereo not given) | 6500 | – | Activity (Jurkat [2]): Active |
| COc1cc(C2C(C#N)=C(N)Oc3c2c(=O)n(C)c2ccccc32)cc(Br)c1OC(C)=O (stereo not given) | 180 | 25 | – |
| Cc1cc2c(c(=O)n1C)C(c1cccc([N+](=O)[O-])c1)C(C#N)=C(N)O2 (stereo not given) | 35000 | – | – |
| Cn1c(=O)c2c(c3ccccc31)OC(N)=C(C#N)C2c1ccc(F)c(Br)c1 (stereo not given) | 270 | 810 | – |
| COc1ccc(CCn2c(C)cc3c(c2=O)C(c2cc(OC)c(OC)c(OC)c2)C(C#N)=C(N)O3)cc1OC (stereo not given) | 22700 | – | Activity (Jurkat [2]): inactive |
| Cn1c(=O)c2c(c3ccccc31)OC(N)=C(C#N)C2c1ccncc1 (stereo not given) | > 50000 | 32000 | – |
| COc1ccc(C2C(C#N)=C(N)Oc3c2c(=O)n(C)c2ccccc32)cc1O (stereo not given) | > 50000 | > 50000 | – |
| Cn1c(=O)c2c(c3ccccc31)OC(N)=C(C#N)C2c1cccc(Br)c1 (stereo not given) | 740 | 3 | – |
| COc1cc(C2C(C#N)=C(N)Oc3cc(C)n(C)c(=O)c32)cc(Br)c1OC (stereo not given) | 580 | – | Activity (Jurkat [2]): Active |
| CCOc1c(Br)cc(C2C(C#N)=C(N)Oc3cc(C)n(C)c(=O)c32)cc1OC (stereo not given) | 1100 | – | Activity (Jurkat [2]): Active |
| COc1cc(C2C(C#N)=C(N)Oc3cc(C)n(C)c(=O)c32)cc(Br)c1O (stereo not given) | 2700 | – | Activity (Jurkat [2]): Active |
| Cn1c(=O)c2c(c3ccccc31)OC(N)=C(C#N)C2c1cc(Br)c(O)c(Br)c1 (stereo not given) | 270 | 430 | – |
| Cn1c(=O)c2c(c3ccccc31)OC(N)=C(C#N)C2c1cccc(Cl)c1 (stereo not given) | 150 | 2200 | – |
| Cc1cc2c(c(=O)n1C)C(c1ccc(N(C)C)c(Br)c1)C(C#N)=C(N)O2 (stereo not given) | 330 | – | Activity (Jurkat [2]): Active |
| COc1cc(C2C(C#N)=C(N)Oc3c2c(=O)n(C)c2ccccc32)cc(OC)c1OC (stereo not given) | 240 | 1000 | – |
| Cn1c(=O)c2c(c3ccccc31)OC(N)=C(C#N)C2c1ccccc1[N+](=O)[O-] (stereo not given) | 5000 | 3500 | – |
| Cc1cc2c(c(=O)n1C)C(c1ccc(Cl)c(Cl)c1)C(C#N)=C(N)O2 (stereo not given) | 18300 | – | Activity (Jurkat [2]): inactive |
| CC(=O)O[C@H]1C(=O)[C@@]2(C)[C@H]([C@H](OC(=O)c3ccccc3)[C@]3(O)C[C@H](OC(=O)[C@H](O)[C@@H](NC(=O)c4ccccc4)c4ccccc4)C(C)=C1C3(C)C)[C@]1(OC(C)=O)CO[C@@H]1C[C@@H]2O | – | – | Activity (Bos taurus [10]): Active; Activity (Jurkat [11]): Active |
| Cn1c(=O)c2c(c3ccccc31)OC(N)=C(C#N)C2c1cccc(F)c1 (stereo not given) | 300 | 1000 | – |
| Cc1cc2c(c(=O)o1)C(c1cccc(Br)c1)C(C#N)=C(N)O2 (stereo not given) | > 100000 | – | – |
